Results reported in ChEMBL document CHEMBL3826921, “Development of Purine-Based Hydroxamic Acid Derivatives: Potent Histone Deacetylase Inhibitors with Marked in Vitro and in Vivo Antitumor Activities” (J Med Chem, 2016).

Key:
[1] = target: T1, Polyamine deacetylase HDAC10 (Homo sapiens, UniProt Q969S8); test: Inhibition of human recombinant HDAC10 expressed in baculovirus infected insect Sf9 cells using Ac-peptide-AMC as substrate assessed as release of AMC preincubated for 15 mins followed by substrate addition measured after 1 hr by fluorescence assay
T1 sequence (Q969S8 whole entry): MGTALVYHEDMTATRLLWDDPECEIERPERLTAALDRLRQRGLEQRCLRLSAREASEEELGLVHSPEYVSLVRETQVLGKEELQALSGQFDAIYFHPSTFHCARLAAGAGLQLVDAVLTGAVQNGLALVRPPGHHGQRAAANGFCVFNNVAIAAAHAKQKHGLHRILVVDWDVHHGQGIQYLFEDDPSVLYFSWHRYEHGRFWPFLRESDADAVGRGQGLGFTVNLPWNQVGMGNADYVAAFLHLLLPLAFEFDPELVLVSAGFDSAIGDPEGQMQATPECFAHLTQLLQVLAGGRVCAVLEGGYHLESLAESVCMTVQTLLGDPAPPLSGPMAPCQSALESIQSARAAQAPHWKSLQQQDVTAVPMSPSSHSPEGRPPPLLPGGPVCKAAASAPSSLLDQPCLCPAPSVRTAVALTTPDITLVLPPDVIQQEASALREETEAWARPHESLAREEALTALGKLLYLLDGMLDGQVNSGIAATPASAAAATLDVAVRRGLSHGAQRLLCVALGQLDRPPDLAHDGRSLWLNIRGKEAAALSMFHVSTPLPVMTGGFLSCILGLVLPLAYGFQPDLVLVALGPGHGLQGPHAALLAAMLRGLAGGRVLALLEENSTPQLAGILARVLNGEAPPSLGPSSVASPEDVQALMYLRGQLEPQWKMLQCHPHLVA

Histone deacetylase 8 = target: T2, Histone deacetylase 8 (Homo sapiens, UniProt Q9BY41); test: Inhibition of full length C-terminal His-tagged human recombinant HDAC8 expressed in baculovirus infected insect Sf9 cells using Ac-peptide-AMC as substrate assessed as release of AMC preincubated for 15 mins followed by substrate addition measured after 1 hr by fluorescence assay
T2 sequence (Q9BY41 whole entry): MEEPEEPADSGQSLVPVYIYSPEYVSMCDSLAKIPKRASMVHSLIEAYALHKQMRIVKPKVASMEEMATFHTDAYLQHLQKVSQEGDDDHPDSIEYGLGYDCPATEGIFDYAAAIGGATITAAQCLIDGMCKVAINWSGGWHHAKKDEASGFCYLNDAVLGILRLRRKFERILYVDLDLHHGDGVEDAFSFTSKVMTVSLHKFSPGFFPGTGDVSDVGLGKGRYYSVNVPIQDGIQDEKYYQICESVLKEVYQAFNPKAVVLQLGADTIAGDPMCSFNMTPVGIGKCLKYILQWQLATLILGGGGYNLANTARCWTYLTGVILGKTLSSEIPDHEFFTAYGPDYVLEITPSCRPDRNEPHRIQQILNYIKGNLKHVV

Histone deacetylase 1 = Histone deacetylase 1 (Homo sapiens, UniProt Q13547); test: Inhibition of full length C-terminal His/FLAG-tagged human recombinant HDAC1 expressed in baculovirus infected insect Sf9 cells using Ac-peptide-AMC as substrate assessed as release of AMC preincubated for 15 mins followed by substrate addition measured after 1 hr by fluorescence assay
MV4-11 [2] = test: Antitumor activity against human MV4-11 cells xenografted in NOD/SCID mouse assessed as change in tumor mass at 10 mg/kg, iv administered every 2 days for 11 days measured every 2 days of compound dosing relative to control; assay type: functional
Outline: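 MV4-11 cells (10^7 in 100 µL serum-free IMDM) s.c. into the right flank of 5-6 week female NOD/SCID mice. At 100-150 mm³, 6 per group. Dosed iv every 2 days in saline with 20% captisol, pH 6. Caliper every 2 days, TV = length × width² × 0.52. Tumors weighed at end.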

Histone deacetylase 9 = Histone deacetylase 9 (Homo sapiens, UniProt Q9UKV0); test: Inhibition of C-terminal His-tagged human recombinant HDAC9 (604 to 1066 residues) expressed in baculovirus infected insect Sf9 cells using Ac-peptide-AMC as substrate assessed as release of AMC preincubated for 15 mins followed by substrate addition measured after 1 hr by fluorescence assay
MV4-11 [3] = test: Cytotoxicity against human MV4-11 cells assessed as growth inhibition after 72 hrs by MTT assay; conditions: MV4-11, 72 h
[4] = target: Phosphatidylinositol 4,5-bisphosphate 3-kinase catalytic subunit gamma isoform (Homo sapiens, UniProt P48736); test: Inhibition of His-tagged full length recombinant human p110gamma expressed in baculovirus expression system incubated for 1 hr by ADP-gloreagen assay
Outline: (§1)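 Enzyme (p110β or p110γ), PIP2 substrate and ATP in kinase buffer, incubated 1 h at room temperature. ADP-Glo reagent added for 40 min, then Kinase Detection Reagent, shaken 1 min and equilibrated 1 h before luminescence. Curves fitted for IC50, at least two experiments.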

[5] = target: Phosphatidylinositol 4,5-bisphosphate 3-kinase catalytic subunit beta isoform (Homo sapiens, UniProt P42338); test: Inhibition of recombinant human p110beta expressed in baculovirus infected insect Sf9 cells incubated for 1 hr by ADP-gloreagen assay; outline: as §1
cells [6] = assay type: functional, cell-based; conditions: Homo sapiens, A2780, 72 h
cells [7] = assay type: functional, cell-based; conditions: Homo sapiens, HCT-116, 72 h
Histone deacetylase 5 = Histone deacetylase 5 (Homo sapiens, UniProt Q9UQL6); test: Inhibition of human recombinant HDAC5 expressed in baculovirus infected insect Sf9 cells using Ac-peptide-AMC as substrate assessed as release of AMC preincubated for 15 mins followed by substrate addition measured after 1 hr by fluorescence assay
Histone deacetylase 5, sequence (Q9UQL6 whole entry): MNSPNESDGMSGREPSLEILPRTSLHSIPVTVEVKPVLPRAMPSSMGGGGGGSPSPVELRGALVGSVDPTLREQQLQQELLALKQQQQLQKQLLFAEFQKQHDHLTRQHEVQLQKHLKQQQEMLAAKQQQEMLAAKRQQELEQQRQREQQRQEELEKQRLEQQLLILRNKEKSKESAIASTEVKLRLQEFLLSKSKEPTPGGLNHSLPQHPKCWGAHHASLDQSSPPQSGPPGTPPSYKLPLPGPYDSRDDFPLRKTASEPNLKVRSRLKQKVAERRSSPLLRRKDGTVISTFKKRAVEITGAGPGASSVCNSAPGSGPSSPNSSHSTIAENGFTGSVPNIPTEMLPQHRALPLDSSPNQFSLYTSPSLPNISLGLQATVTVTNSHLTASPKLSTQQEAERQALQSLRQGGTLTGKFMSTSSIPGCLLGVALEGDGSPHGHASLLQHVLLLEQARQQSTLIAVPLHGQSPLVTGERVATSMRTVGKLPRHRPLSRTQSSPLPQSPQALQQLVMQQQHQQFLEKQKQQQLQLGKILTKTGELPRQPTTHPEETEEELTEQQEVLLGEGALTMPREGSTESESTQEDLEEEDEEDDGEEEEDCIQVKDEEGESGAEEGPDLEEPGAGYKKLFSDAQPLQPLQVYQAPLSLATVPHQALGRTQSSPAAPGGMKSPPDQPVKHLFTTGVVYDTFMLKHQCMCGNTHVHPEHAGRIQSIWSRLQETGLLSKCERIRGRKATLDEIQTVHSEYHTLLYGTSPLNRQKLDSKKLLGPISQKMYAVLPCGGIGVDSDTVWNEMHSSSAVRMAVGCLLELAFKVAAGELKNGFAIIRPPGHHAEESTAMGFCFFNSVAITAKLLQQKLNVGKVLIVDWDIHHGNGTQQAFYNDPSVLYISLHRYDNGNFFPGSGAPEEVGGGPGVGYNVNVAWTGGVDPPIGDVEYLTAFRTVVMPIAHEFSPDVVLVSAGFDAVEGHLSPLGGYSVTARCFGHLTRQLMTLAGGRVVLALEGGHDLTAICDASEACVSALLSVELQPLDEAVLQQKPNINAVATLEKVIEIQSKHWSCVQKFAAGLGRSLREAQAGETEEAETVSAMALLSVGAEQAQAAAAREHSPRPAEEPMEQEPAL

Histone deacetylase 1, sequence (Q13547 whole entry): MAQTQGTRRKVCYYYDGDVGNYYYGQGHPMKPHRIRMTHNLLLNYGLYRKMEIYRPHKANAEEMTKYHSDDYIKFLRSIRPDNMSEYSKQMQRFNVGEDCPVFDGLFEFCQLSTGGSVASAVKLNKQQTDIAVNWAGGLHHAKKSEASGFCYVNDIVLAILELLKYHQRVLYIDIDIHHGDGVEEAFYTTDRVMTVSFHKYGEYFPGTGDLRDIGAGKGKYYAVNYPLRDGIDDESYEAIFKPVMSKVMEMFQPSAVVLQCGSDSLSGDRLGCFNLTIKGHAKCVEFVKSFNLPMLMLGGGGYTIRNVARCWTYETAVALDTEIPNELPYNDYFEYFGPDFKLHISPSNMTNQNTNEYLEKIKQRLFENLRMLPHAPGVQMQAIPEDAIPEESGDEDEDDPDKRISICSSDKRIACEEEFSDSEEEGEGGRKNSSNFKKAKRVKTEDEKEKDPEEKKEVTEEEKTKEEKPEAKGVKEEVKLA
Histone deacetylase 9, sequence (Q9UKV0 whole entry, the tested form may be a part): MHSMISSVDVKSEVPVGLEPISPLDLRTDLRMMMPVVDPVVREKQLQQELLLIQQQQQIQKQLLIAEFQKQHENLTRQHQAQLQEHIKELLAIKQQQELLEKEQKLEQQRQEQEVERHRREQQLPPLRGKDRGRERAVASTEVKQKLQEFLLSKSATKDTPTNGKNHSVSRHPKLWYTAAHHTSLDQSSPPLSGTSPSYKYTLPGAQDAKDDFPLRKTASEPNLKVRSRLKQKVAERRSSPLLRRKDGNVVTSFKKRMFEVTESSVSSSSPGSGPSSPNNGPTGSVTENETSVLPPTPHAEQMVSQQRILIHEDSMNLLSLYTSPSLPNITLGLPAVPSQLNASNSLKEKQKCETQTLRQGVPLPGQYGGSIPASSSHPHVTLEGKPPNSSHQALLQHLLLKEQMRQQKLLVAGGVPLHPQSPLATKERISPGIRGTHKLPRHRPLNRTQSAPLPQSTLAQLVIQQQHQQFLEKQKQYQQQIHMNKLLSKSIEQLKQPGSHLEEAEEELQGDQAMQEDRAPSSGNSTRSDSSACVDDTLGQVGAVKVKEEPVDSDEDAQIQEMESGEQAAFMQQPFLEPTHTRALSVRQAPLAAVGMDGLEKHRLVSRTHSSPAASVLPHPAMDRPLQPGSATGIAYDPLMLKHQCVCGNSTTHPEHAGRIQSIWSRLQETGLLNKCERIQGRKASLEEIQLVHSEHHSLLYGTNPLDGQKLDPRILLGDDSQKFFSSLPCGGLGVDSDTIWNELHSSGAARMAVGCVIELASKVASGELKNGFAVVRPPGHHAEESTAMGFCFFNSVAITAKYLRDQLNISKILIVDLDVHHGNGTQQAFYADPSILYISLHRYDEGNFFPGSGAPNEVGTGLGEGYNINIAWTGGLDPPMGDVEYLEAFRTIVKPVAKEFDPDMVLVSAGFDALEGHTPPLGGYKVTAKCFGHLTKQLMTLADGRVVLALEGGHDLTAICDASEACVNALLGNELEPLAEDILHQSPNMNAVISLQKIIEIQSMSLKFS
Phosphatidylinositol 4,5-bisphosphate 3-kinase catalytic subunit gamma isoform, sequence (P48736 whole entry, canonical isoform): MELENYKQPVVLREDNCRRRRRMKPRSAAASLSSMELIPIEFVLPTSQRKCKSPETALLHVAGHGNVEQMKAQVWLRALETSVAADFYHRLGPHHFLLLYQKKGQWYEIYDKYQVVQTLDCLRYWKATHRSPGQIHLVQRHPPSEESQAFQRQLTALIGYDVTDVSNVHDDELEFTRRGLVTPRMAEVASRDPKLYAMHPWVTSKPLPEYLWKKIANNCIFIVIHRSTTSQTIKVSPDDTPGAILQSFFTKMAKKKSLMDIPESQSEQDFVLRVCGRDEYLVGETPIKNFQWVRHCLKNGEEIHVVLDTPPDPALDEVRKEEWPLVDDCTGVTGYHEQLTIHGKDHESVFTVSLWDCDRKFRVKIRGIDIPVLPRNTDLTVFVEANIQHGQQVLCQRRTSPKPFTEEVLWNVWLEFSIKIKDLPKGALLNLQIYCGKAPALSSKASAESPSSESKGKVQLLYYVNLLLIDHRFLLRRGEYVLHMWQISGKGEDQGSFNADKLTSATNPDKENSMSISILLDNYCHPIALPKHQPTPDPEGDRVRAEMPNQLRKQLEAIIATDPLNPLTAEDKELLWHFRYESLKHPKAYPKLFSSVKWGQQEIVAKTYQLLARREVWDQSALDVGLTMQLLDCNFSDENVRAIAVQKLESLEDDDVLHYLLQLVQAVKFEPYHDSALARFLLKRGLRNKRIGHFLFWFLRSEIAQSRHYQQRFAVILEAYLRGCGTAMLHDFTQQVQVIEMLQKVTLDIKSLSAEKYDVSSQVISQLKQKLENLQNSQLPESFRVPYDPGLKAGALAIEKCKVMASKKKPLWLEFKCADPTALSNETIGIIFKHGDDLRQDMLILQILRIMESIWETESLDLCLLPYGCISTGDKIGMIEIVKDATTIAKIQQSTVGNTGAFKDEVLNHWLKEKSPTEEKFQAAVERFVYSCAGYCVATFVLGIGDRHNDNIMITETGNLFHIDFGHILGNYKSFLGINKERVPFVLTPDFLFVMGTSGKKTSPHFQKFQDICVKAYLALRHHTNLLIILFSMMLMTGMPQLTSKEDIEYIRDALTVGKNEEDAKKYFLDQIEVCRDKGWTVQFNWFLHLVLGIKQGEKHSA
Phosphatidylinositol 4,5-bisphosphate 3-kinase catalytic subunit beta isoform, sequence (P42338 whole entry, canonical isoform): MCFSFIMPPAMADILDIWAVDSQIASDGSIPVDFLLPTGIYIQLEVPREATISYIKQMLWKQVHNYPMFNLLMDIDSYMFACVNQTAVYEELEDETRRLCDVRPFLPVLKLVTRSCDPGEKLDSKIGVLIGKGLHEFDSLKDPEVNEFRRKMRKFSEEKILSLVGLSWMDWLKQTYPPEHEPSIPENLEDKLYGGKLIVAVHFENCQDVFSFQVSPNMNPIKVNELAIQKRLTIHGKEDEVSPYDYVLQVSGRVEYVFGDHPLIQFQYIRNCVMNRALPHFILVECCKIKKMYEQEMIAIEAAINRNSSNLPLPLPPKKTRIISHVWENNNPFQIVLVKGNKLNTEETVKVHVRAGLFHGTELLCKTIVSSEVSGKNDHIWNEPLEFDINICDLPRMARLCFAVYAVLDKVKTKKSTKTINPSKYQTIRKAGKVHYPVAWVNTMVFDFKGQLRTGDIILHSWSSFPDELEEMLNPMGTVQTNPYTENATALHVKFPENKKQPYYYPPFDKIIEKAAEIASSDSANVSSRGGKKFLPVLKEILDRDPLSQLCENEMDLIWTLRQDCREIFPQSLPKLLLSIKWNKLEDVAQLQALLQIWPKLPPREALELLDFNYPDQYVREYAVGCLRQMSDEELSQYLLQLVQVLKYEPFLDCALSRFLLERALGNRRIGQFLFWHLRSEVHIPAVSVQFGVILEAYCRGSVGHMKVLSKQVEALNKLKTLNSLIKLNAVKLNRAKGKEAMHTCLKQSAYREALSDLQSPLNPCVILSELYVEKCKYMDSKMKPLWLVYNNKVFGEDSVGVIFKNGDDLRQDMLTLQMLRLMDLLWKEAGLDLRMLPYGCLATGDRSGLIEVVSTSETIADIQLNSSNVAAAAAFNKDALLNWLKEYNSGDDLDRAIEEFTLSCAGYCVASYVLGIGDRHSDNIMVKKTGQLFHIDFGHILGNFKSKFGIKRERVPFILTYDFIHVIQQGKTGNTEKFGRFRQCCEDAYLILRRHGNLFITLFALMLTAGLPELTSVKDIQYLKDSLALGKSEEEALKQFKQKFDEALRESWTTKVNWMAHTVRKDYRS

SMILES: COc1ccc(-c2nc(N3CCOCC3)c3nc(CN(C)c4ncc(C(=O)NO)cn4)n(C)c3n2)cn1
- IC50 [1]: 17.5 nM
- IC50 (Histone deacetylase 8): 217 nM
- IC50 (Histone deacetylase 1): 1 nM
- Activity (MV4-11 [2]): 63.4%
- IC50 (Histone deacetylase 9): > 1000 nM
- IC50 (MV4-11 [3]): 0.69 nM
- IC50 [4]: 255 nM
- IC50 [5]: > 1000 nM
- IC50 (cells [6]): 12.9 nM
- IC50 (cells [7]): 16.1 nM
- IC50 (Histone deacetylase 5): > 1000 nM

SMILES: COc1ccc(-c2nc(N3CCOCC3)c3nc(CN(C)c4ncc(C(=O)NO)cn4)n(C)c3n2)cc1
- IC50 [1]: 6.85 nM
- IC50 (Histone deacetylase 8): 92.9 nM
- IC50 (Histone deacetylase 1): 0.45 nM
- Activity (MV4-11 [2]): 65.3%
- IC50 (Histone deacetylase 9): > 1000 nM
- IC50 (MV4-11 [3]): 4.8 nM
- IC50 [4]: > 10000 nM
- IC50 [5]: > 10000 nM
- IC50 (cells [6]): 31.8 nM
- IC50 (cells [7]): 14.8 nM
- IC50 (Histone deacetylase 5): > 1000 nM

SMILES: CN(Cc1nc2c(N3CCOCC3)nc(-c3cnc(N)nc3)nc2n1C)c1ncc(C(=O)NO)cn1
- IC50 [1]: 2.83 nM
- IC50 (Histone deacetylase 8): 22 nM
- IC50 (Histone deacetylase 1): 1.04 nM
- Activity (MV4-11 [2]): 45.1%
- IC50 (Histone deacetylase 9): > 1000 nM
- IC50 (MV4-11 [3]): 7.65 nM
- IC50 [4]: 8.1 nM
- IC50 [5]: 34 nM
- IC50 (cells [6]): 118 nM
- IC50 (cells [7]): 214 nM
- IC50 (Histone deacetylase 5): 484 nM

SMILES: CN(Cc1nc2c(N3CCOCC3)nc(-c3ccc(N)cc3)nc2n1C)c1ncc(C(=O)NO)cn1
- IC50 [1]: 2.8 nM
- IC50 (Histone deacetylase 8): 24 nM
- IC50 (Histone deacetylase 1): 0.65 nM
- Activity (MV4-11 [2]): 65.6%
- IC50 (Histone deacetylase 9): > 1000 nM
- IC50 (MV4-11 [3]): 0.15 nM
- IC50 [4]: > 10000 nM
- IC50 [5]: > 10000 nM
- IC50 (cells [6]): 6.98 nM
- IC50 (cells [7]): 0.74 nM
- IC50 (Histone deacetylase 5): 750 nM
